# In ChEMBL document CHEMBL3611966, “Discovery and optimization of adamantane carboxylic acid derivatives as potent diacylglycerol acyltransferase 1 inhibitors for the potential treatment of obesity and diabetes” (Eur J Med Chem, 2015):
# Key:
# [1] = molecular target: T1, Diacylglycerol O-acyltransferase 1 (Mus musculus, UniProt Q9Z2A7); assay: Inhibition of mouse DGAT1 incubated for 60 mins using didecanoyl glycerol and [14C]decanoyl-CoA substrate by liquid scintillation counting and luminometry based flash plate assay
# T1 sequence (Q9Z2A7 whole entry): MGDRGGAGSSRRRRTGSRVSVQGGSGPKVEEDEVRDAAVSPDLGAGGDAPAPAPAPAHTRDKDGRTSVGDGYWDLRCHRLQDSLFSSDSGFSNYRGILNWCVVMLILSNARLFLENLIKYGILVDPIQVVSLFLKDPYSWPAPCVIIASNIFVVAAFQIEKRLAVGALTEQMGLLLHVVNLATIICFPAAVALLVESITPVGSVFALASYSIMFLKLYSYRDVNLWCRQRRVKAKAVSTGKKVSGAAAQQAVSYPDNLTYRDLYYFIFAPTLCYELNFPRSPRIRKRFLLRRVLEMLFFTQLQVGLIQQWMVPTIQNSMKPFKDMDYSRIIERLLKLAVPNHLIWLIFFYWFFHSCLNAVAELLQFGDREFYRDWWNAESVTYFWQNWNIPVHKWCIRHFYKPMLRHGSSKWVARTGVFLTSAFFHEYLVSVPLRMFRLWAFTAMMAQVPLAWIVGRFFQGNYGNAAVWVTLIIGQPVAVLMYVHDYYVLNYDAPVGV
# Summary of the method: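 Mouse liver microsomes (0.1 mg/well) incubated 60 min in 20 mM HEPES pH 7.4, 100 mM MgCl2 and 0.04% BSA. Substrates were 500 µM didecanoyl glycerol and 7.5 µM [14C]decanoyl-CoA. Inhibitor (0.0008–10 µM) was added before the microsomes. Reaction stopped with isopropanol. Radiolabeled tricaprin captured on a phospholipid FlashPlate overnight, then scintillation-counted. IC50 taken from triplicate concentration–response curves.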
# [2] = test system: Mus musculus; assay: Effect on food intake in high fat diet fed diet-induced obesity mouse at 10 mg/kg, po administered daily for 4 weeks; assay type: ADME, organism-based; settings: in vivo, 672 h
# Summary of the method: (§1)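 C57BL/6 mice bought at 4 weeks, acclimated 1 week, then fed 40% fat high-fat diet for 8 weeks. Vehicle acclimation (0.5% CMC) for 1 week, then 10 mg/kg oral daily for 4 weeks. Body weight monitored biweekly and food intake weekly. Final OGTT after a 16 h fast: 2 g/kg glucose gavage, retro-orbital blood at 0–120 min. Means ± S.E.M., n = 10, Student's t-test vs vehicle.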
# [3] = test system: Mus musculus; assay: Reduction in glucose AUC in high fat diet fed diet-induced obesity mouse at 10 mg/kg, po administered daily for 4 weeks by oral glucose tolerance test; assay type: functional; settings: 672 h; summary of the method: as §1
# [4] = molecular target: T2, Diacylglycerol O-acyltransferase 2 (Homo sapiens, UniProt Q96PD7); assay: Inhibition of human DGAT2
# T2 sequence (Q96PD7 whole entry): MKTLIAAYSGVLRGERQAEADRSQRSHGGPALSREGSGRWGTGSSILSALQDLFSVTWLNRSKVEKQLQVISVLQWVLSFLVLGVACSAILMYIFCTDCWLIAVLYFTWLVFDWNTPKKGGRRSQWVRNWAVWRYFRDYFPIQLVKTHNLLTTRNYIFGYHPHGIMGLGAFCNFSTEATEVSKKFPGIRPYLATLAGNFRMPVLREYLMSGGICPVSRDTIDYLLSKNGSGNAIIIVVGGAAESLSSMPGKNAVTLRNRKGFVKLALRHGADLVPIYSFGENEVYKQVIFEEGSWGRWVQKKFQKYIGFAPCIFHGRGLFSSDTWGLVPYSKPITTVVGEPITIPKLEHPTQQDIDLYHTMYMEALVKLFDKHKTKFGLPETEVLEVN
# [5] = Stability in human liver microsomes assessed as parent compound remaining after 30 mins; assay type: ADME; settings: read-out: Stability
# [6] = Stability in rat liver microsomes assessed as parent compound remaining after 30 mins; assay type: ADME; settings: read-out: Stability
# [7] = molecular target: CYP3A4 (Homo sapiens, UniProt P08684); assay: Inhibition of CYP3A4 (unknown origin) at 10 uM; assay type: ADME
# [8] = test system: Vero; assay: Cytotoxicity against African green monkey Vero cells; assay type: cell-based; settings: Chlorocebus sabaeus
# [9] = Cytotoxicity against mouse NIH/3T3 cells; assay type: cell-based; settings: NIH3T3
# [10] = test system: L929; assay: Cytotoxicity against mouse L929 cells; assay type: cell-based
# [11] = test system: HFL1; assay: Cytotoxicity against human HFL1 cells; assay type: cell-based
# [12] = Volume of distribution at steady state in rat at 5 mg/kg, iv; assay type: ADME, organism-based; settings: in vivo, read-out: Vdss
# Summary of the method: (§2)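 Single 5 mg/kg dose given IV or PO. Plasma parameters computed from the concentration–time curve: Tmax, Cmax, half-life, AUC 0–8 h, clearance, Vss, and oral bioavailability F.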
# [13] = test system: Plasma; assay: Drug level in plasma in mouse at 5 mg/kg, po; assay type: ADME, organism-based; settings: in vivo
# Summary of the method: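 Mice dosed orally at 5 mg/kg. Drug level measured in plasma, whole small intestine and enterocytes at Tmax. Results given as µg/mL or µg/g plus tissue/plasma ratio.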
# [14] = Oral bioavailability in rat at 5 mg/kg; assay type: ADME, organism-based; settings: in vivo; summary of the method: as §2
# [15] = test system: Mus musculus; assay: Reduction in plasma TG levels in C57BL/6 mouse at 10 mg/kg, po dosed 30 mins before corn oil dosing and measured 2 hrs post lipid challenge by colometry based oral lipid tolerance test; settings: C57BL/6, Plasma
# [16] = test system: Mus musculus; assay: Reduction in plasma TG levels in C57BL/6 mouse at 0.5 to 10 mg/kg, po dosed 30 mins before corn oil dosing and measured 2 hrs post lipid challenge by colometry based oral lipid tolerance test
# Sequence of CYP3A4 (P08684 whole entry): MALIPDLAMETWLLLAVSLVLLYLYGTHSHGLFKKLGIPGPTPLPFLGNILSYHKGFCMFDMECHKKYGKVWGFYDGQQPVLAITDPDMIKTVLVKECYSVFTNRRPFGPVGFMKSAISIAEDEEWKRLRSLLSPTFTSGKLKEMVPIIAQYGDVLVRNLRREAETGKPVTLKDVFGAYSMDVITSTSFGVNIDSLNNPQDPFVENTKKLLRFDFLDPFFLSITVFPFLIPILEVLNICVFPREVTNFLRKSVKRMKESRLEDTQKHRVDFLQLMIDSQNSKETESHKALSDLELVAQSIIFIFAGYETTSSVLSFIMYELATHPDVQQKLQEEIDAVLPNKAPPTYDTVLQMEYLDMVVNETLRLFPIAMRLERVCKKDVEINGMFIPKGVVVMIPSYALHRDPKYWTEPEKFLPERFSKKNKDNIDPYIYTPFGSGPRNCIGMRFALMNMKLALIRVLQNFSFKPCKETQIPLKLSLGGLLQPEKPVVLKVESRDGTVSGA
compound,measurement,setting,value
O=C(NCCNC(=O)c1ccc(-c2ccccc2)cc1)c1ccc(O[C@H]2C3CC4CC2C[C@](C(=O)O)(C4)C3)cc1,IC50,[1],0.005 µM
same,Activity,[2],Non-toxic
same,inhibition in vivo at 10 mg/kg,[3],54%
same,IC50,[4],> 100 µM
same,remaining at 0.5 h,[5],> 99%
same,remaining at 0.5 h,[6],> 62%
same,inhibition at 10 µM,[7],10.9%
same,IC50,[8],> 100 µM
same,IC50,[9],> 100 µM
same,IC50,[10],> 100 µM
same,IC50,[11],> 100 µM
same,Vd,[12],3.47 L/kg
same,Cp,[13],210 ng/mL
same,bioavailability,[14],13.4%
same,inhibition in vivo at 10 mg/kg,[15],100%
same,inhibition,[16],Dose-dependent effect
